Experiment [1] in a line: Inhibition of Escherichia coli MurA using UNAG and PEP as substrate preincubated for 30 mins in presence of UNAG followed by PEP addition and measured after 15 mins by malachite green colorimetric assay. The essentials: (§1)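 IC50 from MurA (E. coli or S. aureus) residual activities at seven compound concentrations. Conditions: 30 min preincubation with UNAG at 37 °C, then PEP, 15 min at 37 °C, in 50 mM Hepes pH 7.8, 0.005% Triton X-114 and 5% DMSO. Malachite green read at 650 nm. Values are means of duplicates.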

Experiment [2] relates to Escherichia coli. Nature of the experiment: Inhibition of Escherichia coli MurA assessed as residual activity at 100 uM using UNAG and PEP as substrate preincubated for 30 mins in presence of UNAG followed by PEP addition and measured after 15 mins in presence of 5 mM cysteine by malachite green colorimetric assay relative to control. The settings on record: time 45.0 min. The essentials: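 MurA from E. coli, with the enzyme diluted in Hepes pH 7.8 containing cysteine (15 mM in buffer, giving 5 mM in incubation). Preincubated with UNAG and compound for 30 min at 37 °C, then PEP added and reacted 15 min at 37 °C. Phosphate read by malachite green at 650 nm. Duplicates; residual activity is versus DMSO control.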

A short description of experiment [3]: Inhibition of recombinant cathepsin X (unknown origin) expressed in Pichia pastoris assessed as residual activity at 100 uM using Abz-Fek(Dnp)-OH as substrate preincubated for 30 mins under shaking in presence of 5 mM cysteine followed by substrate addition relative to control. The following applies: Homo sapiens.
Experiment [4] in a line: Inhibition of Staphylococcus aureus MurA expressed in Escherichia coli using UNAG and PEP as substrate preincubated for 30 mins in presence of UNAG followed by PEP addition and measured after 15 mins by malachite green colorimetric assay. The essentials: as §1
In experiment [5] the test system is Escherichia coli. In words: Inhibition of Escherichia coli MurA assessed as residual activity at 100 uM using UNAG and PEP as substrate preincubated for 30 mins in presence of UNAG followed by PEP addition and measured after 15 mins by malachite green colorimetric assay relative to control. The following applies: time 45.0 min.
The next experiment has as its system Staphylococcus aureus. In words: Inhibition of Staphylococcus aureus MurA expressed in Escherichia coli assessed as residual activity at 100 uM using UNAG and PEP as substrate preincubated for 30 mins in presence of UNAG followed by PEP addition and measured after 15 mins by malachite green colorimetric assay relative to control. The following applies: time 45.0 min.

The target in experiment [6] is Cathepsin B (Homo sapiens) (UniProt P07858). Nature of the experiment: Inhibition of recombinant cathepsin B (unknown origin) endopeptidase activity expressed in Escherichia coli assessed as residual activity at 100 uM using Z-RR-AMC as substrate preincubated for 30 mins under shaking in presence of 5 mM cysteine followed by substrate addition relative to control.

The target is the same in experiment [7]. Nature of the experiment: Inhibition of recombinant cathepsin B (unknown origin) exopeptidase activity expressed in Escherichia coli assessed as residual activity at 100 uM using Abz-GIVRAK(Dnp)-OH as substrate preincubated for 30 mins under shaking in presence of 5 mM cysteine followed by substrate addition relative to control.
Experiment [8] has as its system Escherichia coli. In words: Inhibition of Escherichia coli MurA assessed as residual activity at 25 uM using UNAG and PEP as substrate preincubated for 30 mins in presence of UNAG followed by PEP addition and measured after 15 mins by malachite green colorimetric assay relative to control.
Experiment [9] concerns Escherichia coli. In words: Inhibition of Escherichia coli MurA assessed as residual activity at 1 mM using UNAG and PEP as substrate preincubated for 30 mins in presence of UNAG followed by PEP addition and measured after 15 mins by malachite green colorimetric assay relative to control. The following applies: time 45.0 min.

This passage reports IC50 and Activity results from ChEMBL document CHEMBL4680109, “A road map for prioritizing warheads for cysteine targeting covalent inhibitors” (Eur J Med Chem, 2018).

Structures can show the parent of a compound that is named as a salt.

As to `FC(F)(F)c1cccc(N=C=S)c1`, the IC50 – broadly, the concentration that inhibits the measured activity by half – amounted to 28 µM in experiment [1] and 53 µM in experiment [4]. Moreover, the Activity in the experiment on Escherichia coli [2] stood at 99%; in [3], 87%; in the experiment on Escherichia coli [5] it was 3%; in the experiment with Staphylococcus aureus, 9%; in [6] it was 100%; in experiment [7], 97%.

On to `S=C=Nc1ccccc1` [PHENYLISOTHIOCYANATE], for which, in [1], the IC50 is 90 µM. In addition, the Activity in the experiment with Escherichia coli [2] was determined as 91%; in [3] it was 67%; with Escherichia coli [5], 53%; in the experiment with Staphylococcus aureus it was 75%; in experiment [6] it was 100%; in experiment [7] it was 98%.

On to `O=C(CBr)c1ccccc1`, for which the Activity in the experiment with Escherichia coli [2] was found to be 94%; in experiment [3] it was 75%; in the experiment with Escherichia coli [5], 2%; with Staphylococcus aureus, 7%; in experiment [6] it was 83%; in [7], 27%.

Consider `O=C1C=CC(=O)N1Cc1ccccc1`, for which the IC50 came out at 0.565 µM in [1] and 1.04 µM in experiment [4]. Also, the Activity was 99% with Escherichia coli [2]; 96% in [3]; 2% in the experiment with Escherichia coli [5]; 0% in the experiment with Staphylococcus aureus; 100% in experiment [6]; 87% in experiment [7].

With `O=C1C=CC(=O)N1C1CCCCC1`, the IC50 came to 0.554 µM in experiment [1] and 0.652 µM in experiment [4]. Besides, the Activity came to 85% in the experiment on Escherichia coli [8]; 100% in the experiment on Escherichia coli [2]; 96% in [3]; 1% with Escherichia coli [5]; 0.3% in the experiment on Staphylococcus aureus; 96% in [6]. In addition, in experiment [7], the Activity was 89%.

`Cc1ccc(S)cc1`: the IC50 was found to be 1.25 µM in [1] and 7.83 µM in experiment [4]. For the same compound, the Activity in the experiment with Escherichia coli [2] came to 94%; in experiment [3] it was 100%; in the experiment on Escherichia coli [5] it was 6%; with Staphylococcus aureus it was 23%; in experiment [6], 100%; in experiment [7] it was 67%.

As to `COc1ccccc1C(=O)CBr`, the IC50 in experiment [1] was found to be 0.384 µM; in experiment [4], 1.82 µM. For the same compound, the Activity came out at 100% in the experiment on Escherichia coli [2]; 74% in experiment [3]; 3% with Escherichia coli [5]; 4% with Staphylococcus aureus; 90% in [6]; 55% in [7].

With `CCOC(=O)C#Cc1ccccc1`, the Activity in the experiment on Escherichia coli [2] is 99%; in experiment [3], 92%; in the experiment with Escherichia coli [5], 75%; in the experiment with Staphylococcus aureus, 67%; in experiment [6], 85%; in experiment [7] it was 70%.

As to `COc1ccc(N=C=S)cc1`, in experiment [1], the IC50 amounted to 45 µM. Also, the Activity came to 94% in the experiment on Escherichia coli [2]; 55% in [3]; 33% in the experiment with Escherichia coli [5]; 91% in the experiment on Staphylococcus aureus; 100% in [6]; 99% in experiment [7].

Turning to `COc1cc2c(cc1OC)CN(C(=O)CCl)CC2`, the results for the IC50 in experiment [1] and in experiment [4] were 141 µM and 171 µM, respectively. Moreover, the Activity came out at 98% in the experiment with Escherichia coli [2], 97% in experiment [3], 61% in the experiment on Escherichia coli [5] and 54% in the experiment on Staphylococcus aureus.

Turning to `O=C(CCl)c1ccccc1` [PHENACYL CHLORIDE], the half-maximal inhibitory concentration (IC50) in experiment [1] stood at 2.25 µM; in experiment [4] it was 3.02 µM. Besides, the Activity in the experiment on Escherichia coli [2] came to 93%; in [3], 86%; in the experiment on Escherichia coli [5] it was 3%; with Staphylococcus aureus, 7%; in experiment [6], 63%; in [7], 34%.

In the case of `C=CS(=O)(=O)c1ccccc1` [(ETHENYLSULFONYL)BENZENE], the IC50 in experiment [1] worked out at 15 µM; in experiment [4], 34 µM. Also, the Activity stood at 96% in the experiment with Escherichia coli [2]; 93% in [3]; 12% with Escherichia coli [5]; 30% in the experiment with Staphylococcus aureus; 100% in experiment [6]; 87% in experiment [7].

Take `O=C(CCl)N1CCC(Cc2ccccc2)CC1`: the values for the Activity (in the experiment with Escherichia coli [2]; in the experiment on Staphylococcus aureus; in experiment [6]) were 99%, 55% and 78%, respectively.

For `O=c1[nH]sc2ccccc12`, the IC50 in experiment [1] came out at 1.1 µM; in experiment [4] it was 0.926 µM. In addition, the Activity in the experiment on Escherichia coli [2] is 99%; in [3], 100%; in the experiment on Escherichia coli [5] it was 2%; in the experiment with Staphylococcus aureus, 0%; in experiment [6] it was 100%; in experiment [7] it was 96%.

With `C/C=C/C(=O)OC`, the concentration for half-maximal inhibition (IC50) in experiment [1] worked out at 227 µM. The Activity came to 96% in the experiment with Escherichia coli [2]; 84% in [3]; 41% with Escherichia coli [5]; 66% with Staphylococcus aureus; 100% in [6]; 97% in [7].

As to `O=C(CCl)Nc1ccccc1`, the Activity came to 95% with Escherichia coli [2]; 99% in experiment [3]; 100% in the experiment on Escherichia coli [5]; 59% in the experiment with Staphylococcus aureus; 100% in experiment [6]; 88% in experiment [7].

For the compound `COC(=O)/C=C/C(=O)OC` [DIMETHYL FUMARATE], the IC50 in experiment [1] came out at 172 µM. In addition, the Activity in the experiment on Escherichia coli [9] was 88%; in the experiment on Escherichia coli [2] it was 90%; in experiment [3] it was 89%; in the experiment with Escherichia coli [5] it was 50%; in the experiment with Staphylococcus aureus, 82%; in experiment [6] it was 100%. The Activity in experiment [7] was 100%.

For `O=C(CCl)Nc1cc(C(F)(F)F)cc(C(F)(F)F)c1`, the IC50 in experiment [1] stood at 75 µM; in experiment [4] it was 100 µM. Further, the Activity came to 80% with Escherichia coli [2], 96% in experiment [3], 96% in the experiment on Staphylococcus aureus and 75% in experiment [6].

Turning to `S=C=NCc1ccccc1` [BENZYL ISOTHIOCYANATE], the IC50 in experiment [1] amounted to 3.7 µM. The Activity worked out at 100% in the experiment with Escherichia coli [2]; 22% in [3]; 3% in the experiment on Escherichia coli [5]; 41% in the experiment on Staphylococcus aureus; 75% in experiment [6]; 18% in [7].

Consider `N#C/C=C/C(F)(F)F`, for which the IC50 in experiment [1] is 95 µM. Further, the Activity in the experiment on Escherichia coli [9] is 100%; with Escherichia coli [2], 100%; in experiment [3] it was 86%; with Escherichia coli [5], 47%; with Staphylococcus aureus it was 81%; in experiment [6], 100%. In [7], the Activity is 88%.

As for `COc1cc(NC(=O)CCl)cc(OC)c1`, the Activity in the experiment on Escherichia coli [2] was 96%; in [3], 84%; in the experiment with Escherichia coli [5] it was 61%; with Staphylococcus aureus it was 52%; in [6], 90%; in [7], 87%.

For `CC#CC(=O)OCC`, the Activity stood at 100% with Escherichia coli [2]; 96% in [3]; 82% with Escherichia coli [5]; 91% with Staphylococcus aureus; 96% in experiment [6]; 84% in experiment [7].

Take `C/C=N/Nc1cc2ccccc2cn1`: the Activity stood at 100% in the experiment on Escherichia coli [2]; 79% in experiment [3]; 99% in the experiment on Escherichia coli [5]; 54% with Staphylococcus aureus; 100% in experiment [6]; 100% in [7].

For the compound `C[C@@H]1O[C@@H]1P(=O)(O)O`, the Activity in the experiment on Escherichia coli [8] was 3%.

On to `C=CC(=O)Nc1cc(C(F)(F)F)cc(C(F)(F)F)c1`, for which, in [1], the IC50 was found to be 164 µM. Besides, the Activity in the experiment with Escherichia coli [9] is 86%; in the experiment on Escherichia coli [2], 100%; in [3] it was 92%; in the experiment with Staphylococcus aureus, 72%.

Take `C/C=C/C#N`: the Activity is 100% in the experiment with Escherichia coli [2]; 90% in experiment [3]; 100% in the experiment on Escherichia coli [5]; 97% in the experiment with Staphylococcus aureus; 100% in experiment [6]; 87% in experiment [7].
